“Also recorded” adds a separate entry of the source. Where no end group is shown, it is not given here. The star is where a group is joined. FITC = O=C1OC2(c3ccc(O)cc3Oc3cc(O)ccc32)c2ccc(NC(=S)*)cc21; Ahx = NCCCCCC(=O)O
Legend:
[1] = Fluorescence emission spectra; assay type: physicochemical; conditions: 100 μM in PBS, 471 nm excitation
Q-hTERT cells [2] = test: Flow cytometry, Q-hTERT cells; assay type: binding, human
Summary of the method: (§1)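 Adenocarcinoma and non-neoplastic Q-hTERT cells, grown as adherent monolayers at 37°C, 5% CO2, incubated with FITC-labelled peptide, with FITC-labelled control peptides (including a scrambled sequence), or left unstained. Mean fluorescence intensity measured by flow cytometry.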

[3] = system: H460 adenocarcinoma cells; test: Confocal fluorescence microscopy, H460; assay type: binding, human
Summary of the method: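 Adherent H460 cultures (DMEM, 10% FBS, P/S, 37°C, 5% CO2) were incubated with FITC-labeled test peptide and examined by confocal fluorescence microscopy for plasma-membrane labeling. Non-neoplastic Q-hTERT Barrett's cells, grown in keratinocyte serum-free medium with 50 μg/ml bovine pituitary extract and 0.005 μg/ml EGF, were the control line.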

[4] = system: Barrett's neoplasia (HGD/EAC); test: Confocal endomicroscopy in vivo after topical peptide administration; design: species or system human
adenocarcinoma cells = test: Flow cytometry, adenocarcinoma cells; assay type: binding, human; conditions: for mean intensity of controls lower than that for ASY*-FITC: flow cytometry, relative to ASY*-FITC
Summary of the method: as §1

[5] = system: OE33 adenocarcinoma cells; test: Confocal fluorescence microscopy, OE33; assay type: binding, human
Summary of the method: (§2)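 Adherent OE19 and OE33 esophageal carcinoma monolayers maintained at 37°C, 5% CO2 in RPMI-1640 with 10% FBS, penicillin/streptomycin and 5 μg/ml plasmocin. FITC-labelled peptide binding to the plasma membrane examined by confocal fluorescence microscopy.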

[6] = system: FLO1 adenocarcinoma cells; test: Confocal fluorescence microscopy, FLO1; assay type: binding, human
Summary of the method: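 FLO1 esophageal adenocarcinoma cells cultured as adherent monolayers in DMEM with 10% FBS, penicillin/streptomycin and 5 μg/ml plasmocin at 37°C, 5% CO2. Plasma-membrane binding of FITC-labelled peptide assessed by confocal fluorescence microscopy.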

human subjects [7] = conditions: in vivo
H460 cells [8] = test: Binding affinity; design: species or system human; conditions: read-out: apparent dissociation constant (kd); ASY*-FITC to H460 cells; averages from 3 independent experiments; least squares fit
Summary of the method: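 Human H460 lung adenocarcinoma cells were grown as adherent monolayers in DMEM with 10% FBS and 100 U/ml penicillin/streptomycin at 37°C, 5% CO2. They were incubated with FITC-labeled test peptide, and the apparent dissociation constant was derived from cell-bound fluorescence. Values are averages of 3 independent experiments.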

[9] = Stability testing of lyophilized powder; assay type: physicochemical; conditions: −20°C
Summary of the method: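 GMP-synthesized FITC-peptide aliquoted into amber vials crimp-sealed with septa and stored at −20°C. Monitored by appearance (colour), HPLC and mass spectrometry over 3 years.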

[10] = system: human esophageal mucosa (squamous, BE, HGD, EAC); test: Ex vivo fluorescence stereomicroscopy of resected esophageal specimens; assay type: binding; conditions: 1 mm^2 regions, 12 EMR specimens
human subjects [11] = test: Peptide safety in humans
[12] = system: OE19 adenocarcinoma cells; test: Confocal fluorescence microscopy, OE19; assay type: binding, human
Summary of the method: as §2

Q-hTERT cells [13] = test: Confocal fluorescence microscopy, Q-hTERT; assay type: binding, human; conditions: Q-hTERT BE cells
Summary of the method: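 Non-neoplastic Q-hTERT Barrett's cells kept in keratinocyte serum-free medium with 50 μg/ml bovine pituitary extract, 0.005 μg/ml recombinant human EGF and penicillin/streptomycin, as adherent monolayers at 37°C, 5% CO2. Binding of FITC-labelled peptide checked by confocal fluorescence microscopy.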

H460 cells [14] = test: Binding kinetics; design: species or system human; conditions: ASY*-FITC to H460 cells; least squares fit
Summary of the method: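 H460 lung adenocarcinoma cells grown as adherent monolayers in DMEM with 10% FBS and 100 U/ml penicillin/streptomycin at 37°C, 5% CO2. Association time constant k determined for FITC-labelled peptide binding to these cells.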

H460 cells [15] = test: Competitive binding with ASY*-FITC on H460 cells; design: species or system human; conditions: unlabeled competitor 100 to 1000 μM (GGG* control at concentrations up to 1000 μM, P>0.05, unpaired t-test)
ovarian cancer = conditions: topical administration, mouse model of ovarian cancer; cited from earlier work
[16] = system: H460, FLO1, OE33, and OE19 adenocarcinoma cells; test: Confocal fluorescence microscopy, control peptides; assay type: binding, human; conditions: compared with ASY*-FITC
[17] = system: human H460 adenocarcinoma cells; test: Phage display biopanning, phage count / pfu binding to H460 cells; conditions: pfu counts

O=C1OC2(c3ccc(O)cc3Oc3cc(O)ccc32)c2ccc(N=C=S)cc21 [FITC, reference compound]
peak emission [1]: 519 nm

ASYNYDA [ASY*-FITC]
difference between ASY*-FITC and control peptides on binding to Q-hTERT cells (Q-hTERT cells [2]): No difference
binding to plasma membrane (confocal), H460 [3]: binding of ASY*-FITC to the plasma membrane
greater fluorescence intensity for HGD/EAC (neoplasia) than for BE and squamous ([4]; 25 human subjects, topical 5 ml of 100 μM, 5 min incubation): 3.8 fold
in vivo binding, HGD and EAC ([4]; HGD and EAC crypts, confocal endomicroscopy): specific peptide binding to neoplastic crypts
specificity for HGD/EAC ([4]; T/B ratio threshold 4.2, 95% CI: 85%–100%, 25 human subjects): 97%
in vivo binding, squamous epithelium ([4]; normal squamous epithelium, confocal endomicroscopy): no peptide binding
onset of binding ([4]; topical administration): ~ 5 minutes
binding on flow cytometry (in words) (adenocarcinoma cells; compared with control peptides): stronger binding to the adenocarcinoma cells
binding to plasma membrane (confocal), OE33 [5]: binding of ASY*-FITC to the plasma membrane; also recorded: specific binding
binding to plasma membrane (confocal), FLO1 [6]: binding of ASY*-FITC to the plasma membrane; also recorded: specific binding
mean post/pre-EMR WBC ratio at 24 hours (human subjects [7]): 1.7±0.4
post/pre-EMR WBC ratio without peptide compared with peptide and EMR (human subjects [7]): not significantly different
Kd (H460 cells [8]): 0.032 µM
purity on HPLC at end of stability testing ([9]; 36 months, initial 97%): 95%
change in purity on HPLC ([9]; over 36 months (97% to 95%)): ~ 2%
mean fluorescence intensities for HGD and EAC versus non-dysplastic BE and squamous [10]: significantly greater than non-dysplastic BE and squamous
mean WBC count ratio by day 5 (human subjects [11]; 14 out of 21 patients with leukocytosis resolved, SD, P<0.01, Mann Whitney test): 1.1±0.2
mean white blood cell (WBC) count at 24 hours (human subjects [11]; 21 patients with EMR, baseline 7.0×10^3, P<0.01, unpaired t-test, transient): 11.1×10^3
safety of topical application (in words) (human subjects [11]; BE patients, topical): safe and effective
patients with leukocytosis resolved by day 5 (human subjects [11]; after EMR with peptide, remaining 7 patients after day 5): 14 out of 21
urinalyses (human subjects [11]; all 25 patients, baseline and post-procedure): within normal limits
relation of adverse events to the peptide (human subjects [11]; all adverse events, clinical study): unlikely to have been related to the peptide
toxicity attributed to the peptide (human subjects [11]; animal and patient studies): No toxicity was attributed to the peptide
peak emission [1]: 519 nm
binding to plasma membrane (confocal), OE19 [12]: binding of ASY*-FITC to the plasma membrane; also recorded: specific binding
binding to Q-hTERT cells (Q-hTERT cells [13]): did not bind to Q-hTERT cells
apparent association rate constant (k) (H460 cells [14]): 0.2 min⁻¹

GGGAGGGAGGGK
inhibition of ASY*-FITC binding (fluorescence intensity) (H460 cells [15]): No significant reduction in fluorescence intensity

γ-glutamyl hydroxymethyl rhodamine green
time to fluorescence activation (ovarian cancer): ~ 1 minute

{FITC-Ahx}-ASYNYDA
difference between ASY*-FITC and control peptides on binding to Q-hTERT cells (Q-hTERT cells [2]): No difference
mean intensity of controls lower than that for ASY*-FITC (adenocarcinoma cells): < 3 fold
fluorescence signal of control peptides [16]: Significantly less signal

GGGAGGGAGGGK-FITC
difference between ASY*-FITC and control peptides on binding to Q-hTERT cells (Q-hTERT cells [2]): No difference
mean intensity of controls lower than that for ASY*-FITC (adenocarcinoma cells): < 3 fold
fluorescence signal of control peptides [16]: Significantly less signal

ASYNYDA [ASYNYDA phage]
greater binding for H460 than for Q-hTERT cells ([17]; H460 vs Q-hTERT BE cells): 5.3 fold
greater binding for H460 cells in comparison to wild-type (WT)-phage ([17]; vs WT-phage (no peptides expressed)): > 10 fold

AADYYSN-GGGSK-FITC
difference between ASY*-FITC and control peptides on binding to Q-hTERT cells (Q-hTERT cells [2]): No difference
mean intensity of controls lower than that for ASY*-FITC (adenocarcinoma cells): < 3 fold
fluorescence signal of control peptides [16]: Significantly less signal

MNDPIPQ-GGGSK-FITC
difference between ASY*-FITC and control peptides on binding to Q-hTERT cells (Q-hTERT cells [2]): No difference
mean intensity of controls lower than that for ASY*-FITC (adenocarcinoma cells): < 3 fold
fluorescence signal of control peptides [16]: Significantly less signal

Source: publication PMC3859345 (Science translational medicine, 2013)
